Source: ChEMBL document CHEMBL1144557, “The novel C-5 aryl, alkenyl, and alkynyl substituted uracil derivatives of L-ascorbic acid: synthesis, cytostatic, and antiviral activity evaluations” (Bioorg Med Chem, 2007)
≈ marks a conversion by molar mass, not a printed value.

Tests used:
[1] = Antiproliferative activity against human Molt4/C8 cells; format: functional, cell-based; settings: MOLT-4
Summary of the method: (§1)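 Suspension cells seeded at 50 × 10³ cells/well with a range of test compound concentrations. Cell number counted with a Coulter counter after 2 days (L1210) or 3 days (Molt4/C8, CEM). IC50 is the concentration that cuts cell growth by 50% versus untreated controls, read from plots of cell number (% of control) against concentration.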

CCRF-CEM = assay: Antiproliferative activity against human CEM cells; format: functional, cell-based; summary of the method: as §1
HeLa = assay: Antiproliferative activity against human HeLa cells after 72 hrs by MTT assay; format: functional, cell-based
Summary of the method: (§2)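 Monolayers grown in DMEM with 10% FBS, 2 mM L-glutamine and penicillin/streptomycin at 37 °C, 5% CO2. Seeded at 1 × 10⁴–3 × 10⁴ cells/mL on day 0. Compounds from 0.04 M DMSO stocks added at five 10-fold dilutions (10⁻⁸–10⁻⁴ M final), with matched DMSO controls, for 72 h. MTT added for 4 h, formazan dissolved in DMSO, absorbance read at 570 nm. Percentage growth calculated against time-zero and untreated OD. IC50 is 50% inhibition of proliferation.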

MCF7 = assay: Antiproliferative activity against human MCF7 cells after 72 hrs by MTT assay; format: functional, cell-based; settings: MCF7, 72 h; summary of the method: as §2
MIA PaCa-2 = assay: Antiproliferative activity against human MiaPaCa2 cells after 72 hrs by MTT assay; format: functional, cell-based; settings: Homo sapiens, MIA PaCa-2, 72 h; read-out: IC50; summary of the method: as §2
HEp-2 = assay: Antiproliferative activity against human Hep2 cells after 72 hrs by MTT assay; format: functional, cell-based; settings: HEp-2, 72 h; summary of the method: as §2
SW-620 = assay: Antiproliferative activity against human SW620 cells after 72 hrs by MTT assay; format: functional, cell-based; settings: SW-620, 72 h; summary of the method: as §2
WI-38 = assay: Antiproliferative activity against human WI38 cells after 72 hrs by MTT assay; format: functional, cell-based; settings: WI-38, 72 h; summary of the method: as §2
Human alphaherpesvirus 1 [2] = assay: Antiviral activity against HSV1 KOS-induced cytopathogenicity in HEL cells; format: functional; settings: Human alphaherpesvirus 1, KOS
Human alphaherpesvirus 2 [3] = assay: Antiviral activity against HSV2 G-induced cytopathogenicity in HEL cells; format: functional; settings: Human alphaherpesvirus 2, G
[4] = test system: Vesicular stomatitis virus; assay: Antiviral activity against in Vesicular stomatitis virus-induced cytopathogenicity in HEL cells; format: functional
Human alphaherpesvirus 1 [5] = assay: Antiviral activity against HSV1 TK- KOS ACV -induced cytopathogenicity in HEL cells; format: functional; settings: Human alphaherpesvirus 1, KOS
[6] = Cytotoxicity against HEL cells; format: cell-based; settings: human
Summary of the method: (§3)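 Cells seeded at 5 × 10³ cells/well and exposed to medium containing a range of test compound concentrations. After 3 days at 37 °C, cell morphology examined microscopically. Reported as minimum cytotoxic concentration (MCC), the concentration causing a microscopically detectable alteration of normal cell morphology.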

Sindbis virus = assay: Antiviral activity against Sindbis virus-induced cytopathogenicity in Vero cells; format: functional
Coxsackievirus B4 = assay: Antiviral activity against Coxsackie virus B4-induced cytopathogenicity in Vero cells; format: functional; settings: Enterovirus B
Punta Toro virus = assay: Antiviral activity against Punta Toro virus-induced cytopathogenicity in Vero cells; format: functional
[7] = test system: Vesicular stomatitis virus; assay: Antiviral activity against in Vesicular stomatitis virus- induced cytopathogenicity in HeLa cells; format: functional
L1210 = assay: Antiproliferative activity against mouse L1210 cells; format: functional, cell-based; summary of the method: as §1
Human alphaherpesvirus 1 [8] = assay: Antiviral activity against HSV1 KOS-induced cytopathogenicity in E6SM cells; format: functional; settings: Human alphaherpesvirus 1, KOS
Human alphaherpesvirus 2 [9] = assay: Antiviral activity against HSV2 G-induced cytopathogenicity in E6SM cells; format: functional; settings: Human alphaherpesvirus 2, G
[10] = test system: Vesicular stomatitis virus; assay: Antiviral activity against in Vesicular stomatitis virus-induced cytopathogenicity in E6SM cells; format: functional
Human alphaherpesvirus 1 [11] = assay: Antiviral activity against HSV1 TK- KOS ACV-induced cytopathogenicity in E6SM cells; format: functional; settings: Human alphaherpesvirus 1, KOS
[12] = Cytotoxicity against E6SM cells; format: cell-based; settings: human, read-out: MCC; summary of the method: as §3

| SMILES | IC50 [1] [µM] | IC50 (CCRF-CEM) [µM] | IC50 (HeLa) [µM] | IC50 (MCF7) [µM] | IC50 (MIA PaCa-2) [µM] | IC50 (HEp-2) [µM] | IC50 (SW-620) [µM] | IC50 (WI-38) [µM] | MIC (Human alphaherpesvirus 1 [2]) [µM] | MIC (Human alphaherpesvirus 2 [3]) [µM] | MIC [4] [µM] | MIC (Human alphaherpesvirus 1 [5]) [µM] | MCC [6] [µM] | MIC (Sindbis virus) [µM] | MIC (Coxsackievirus B4) [µM] | MIC (Punta Toro virus) [µM] | MIC [7] [µM] | IC50 (L1210) [µM] | MIC (Human alphaherpesvirus 1 [8]) [µM] | MIC (Human alphaherpesvirus 2 [9]) [µM] | also measured |
| --- | --- | --- | --- | --- | --- | --- | --- | --- | --- | --- | --- | --- | --- | --- | --- | --- | --- | --- | --- | --- | --- |
| O=C1O/C(=C\Cn2cc(C#Cc3ccccc3)c(=O)[nH]c2=O)C(O)=C1O | 8.2 | 7.6 | 2 | 1 | 3 | 3 | 4 | 1 | > 4 | 4 (≈ 1.41 µg/mL) | 4 (≈ 1.41 µg/mL) | > 4 | 20 | > 4 | > 4 | > 4 | > 4 | 8.1 |  |  |  |
| O=C1O/C(=C\Cn2cc(-c3ccccc3)c(=O)[nH]c2=O)C(OCc2ccccc2)=C1OCc1ccccc1 | 159 | 122 | 25 | 18 | 18 | 22 | 21 | 28 |  |  |  |  |  | > 157 | > 157 | > 157 | > 157 | 142 | > 157 | > 157 | MIC [10]: 157 µM (≈ 79.8 µg/mL); MIC (Human alphaherpesvirus 1 [11]): > 157 µM; MCC [12]: 787 µM |
| C#Cc1cn(C/C=C2\OC(=O)C(O)=C2O)c(=O)[nH]c1=O | 37 | 23 | 13 | 13 | 13 | 12 | 17 | 11 | > 4 | > 4 | > 4 | > 4 | 20 | > 4 | > 4 | 4 (≈ 1.1 µg/mL) | > 4 | 15 |  |  |  |
| O=C1O/C(=C\Cn2cc(-c3ccco3)c(=O)[nH]c2=O)C(O)=C1O | ≥ 500 | 436 | > 100 | > 100 | > 100 | > 100 | > 100 | > 100 | > 100 | > 100 | > 100 | > 100 | 100 | > 100 | > 100 | > 100 | > 100 | ≥ 500 |  |  |  |
| C#Cc1cn(C/C=C2\OC(=O)C(OCc3ccccc3)=C2OCc2ccccc2)c(=O)[nH]c1=O | 7.2 | 4.6 | 3.2 | 2.9 | 8.7 | 4.6 | 5 | 1.5 | > 18 | > 18 | > 18 | > 18 | ≥ 18 | > 18 | > 18 | > 18 | > 18 | 6.8 |  |  |  |
| O=C1O/C(=C\Cn2cc(-c3ccccc3)c(=O)[nH]c2=O)C(O)=C1O | 322 | 282 | > 100 | > 100 | > 100 | > 100 | > 100 | > 100 | > 100 | > 100 | > 100 | > 100 | 100 | > 100 | > 100 | > 100 | > 100 | 354 |  |  |  |
| O=C1O/C(=C\Cn2cc(-c3cccs3)c(=O)[nH]c2=O)C(OCc2ccccc2)=C1OCc1ccccc1 | 150 | 117 | 18 | 17 | 16.5 | 18 | 21 | 19 |  |  |  |  |  | > 156 | > 156 | > 156 | > 156 | 142 | > 156 | > 156 | MIC [10]: > 156 µM; MIC (Human alphaherpesvirus 1 [11]): > 6.4 µM; MCC [12]: 780 µM |
| CC(C)=CCc1cn(C/C=C2\OC(=O)C(OCc3ccccc3)=C2OCc2ccccc2)c(=O)[nH]c1=O | 8.3 | 7.7 | 2 | 4 | 5 | 2.6 | 4 | 2 | 4 (≈ 2 µg/mL) | 4 (≈ 2 µg/mL) | > 4 | > 4 | 20 | > 4 | > 4 | 4 (≈ 2 µg/mL) | > 4 | 8.2 |  |  |  |
| O=C1O/C(=C\Cn2cc(-c3cccs3)c(=O)[nH]c2=O)C(O)=C1O | > 500 | > 500 | > 100 | > 100 | > 100 | > 100 | > 100 | > 100 | > 100 | > 100 | > 100 | > 100 | 100 | > 100 | > 100 | > 100 | > 100 | > 500 |  |  |  |
| O=C1O/C(=C\Cn2cc(C#Cc3ccccc3)c(=O)[nH]c2=O)C(OCc2ccccc2)=C1OCc1ccccc1 | 108 | 101 | > 100 | 55 | > 100 | > 100 | > 100 | > 100 |  |  |  |  |  | 120 (≈ 63.9 µg/mL) | > 200 | > 200 | > 200 | 108 | > 40 | > 40 | MIC [10]: > 40 µM; MIC (Human alphaherpesvirus 1 [11]): > 40 µM; MCC [12]: 200 µM |
